# A selection: hits, their analogues and other compounds. The true share with any hit is near 1%.
# LYPLA2 inh = LYPLA2 inhibitors, primary screen, counter-screen for PME1 inhibitor project, biochemical, fluorescence polarization, FP-Rh probe ABPP; Acyl-protein thioesterase 2 (Homo sapiens), O95372; recombinant LYPLA2; inhibition, % at 5.9 µM; actives 0.38% (n = 320,000);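 active = inhibition above the screen-wide mean plus 3 SD, limit set per campaign, cut at about 26% in these data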
# Target sequence (O95372 whole entry, looked up): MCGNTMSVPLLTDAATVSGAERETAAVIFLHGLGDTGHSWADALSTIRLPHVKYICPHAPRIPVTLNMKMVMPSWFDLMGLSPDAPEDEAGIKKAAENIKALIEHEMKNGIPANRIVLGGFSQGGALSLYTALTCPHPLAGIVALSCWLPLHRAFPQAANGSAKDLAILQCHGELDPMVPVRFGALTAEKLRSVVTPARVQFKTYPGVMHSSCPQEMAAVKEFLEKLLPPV
# procasp3 activ = activators of human procaspase-3 D3A mutant, primary screen, biochemical, absorbance, PC-3 D3A mutant, single concentration; Caspase-3 (Homo sapiens), P42574; actives 0.11% (n = 330,000); recombinant procaspase-3 D3A, Ac-DEVD-pNA absorbance 405 nm; activation, % at 8.5 µM;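 active = activation above the mean of all tested compounds plus 3 SD, cut at about 21% in these data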
#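 Technique: 405 nm absorbance of p-nitroaniline, reads at 0 and 120 min; Test system: Procaspase-3 D3A mutant; Incubation: 1 h enzyme-compound preincubation, then 2 h substrate reaction, 25 °C; Repeats: singlicate, each compound tested once; Benchmarks: low control DMSO wells, high control DMSO plus 5 µM PC-3 D3A.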
# LYPLA1 inh = LYPLA1 inhibitors, primary screen, counter-screen for PME1 inhibitor project, biochemical, fluorescence polarization, FP-Rh probe ABPP; actives 0.16% (n = 320,000); inhibition, % at 5.9 µM; Acyl-protein thioesterase 1 (Homo sapiens), O75608; recombinant LYPLA1;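 active = inhibition above the mean of all tested compounds plus 3 SD, set per campaign, cut at about 14% in these data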;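 also: inhibitors block serine hydrolase probe labeling of LYPLA1 so polarization falls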
# proCasp7 act = procaspase-7 activators, primary screen, counter-screen for procaspase-3 activator project, biochemical, absorbance, HTS, human; actives 0.093% (n = 330,000); AID 463210, 2010; Caspase-7 (Homo sapiens), P55210; recombinant procaspase-7, Ac-DEVD-pNA absorbance 405 nm; D23A/D198A/D206A triple mutant, cannot self-cleave; scale: DMSO 0, 5 µM enzyme 100; activation, % at 8.5 µM;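 active = percent activation above the screen-wide mean plus 3 SD, cut at about 25% in these data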
#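 buffer or medium = Zinc-free HEPES/NaCl buffer, pH 7.4 | material = Procaspase-7 triple mutant (PC-7 D3A) | input = 2 µM procaspase-7 mutant as dispensed | signal = Epi-absorbance of released pNA at 405 nm, two timepoints | timing = 1 h preincubation, 2 h reaction | replicates = singlicate compound testing | evaluation = % activation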
# PME-1 primary = PME-1 inhibitors via competitive probe labeling, primary screen, biochemical, fluorescence polarization, FP-Rh probe, HTS. inhibition, % at 5.9 µM. actives 0.53% (n = 320,000). recombinant PME-1. Protein phosphatase methylesterase 1 (Homo sapiens), Q9Y570;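 active = inhibition above the campaign mean of all compounds plus 3 SD, cut at about 26% in these data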;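 also: competitive labeling of PME-1 active site by serine hydrolase directed probe; inhibitors block probe labeling so polarization falls and inhibition rises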
# Target sequence (Q9Y570 whole entry, looked up): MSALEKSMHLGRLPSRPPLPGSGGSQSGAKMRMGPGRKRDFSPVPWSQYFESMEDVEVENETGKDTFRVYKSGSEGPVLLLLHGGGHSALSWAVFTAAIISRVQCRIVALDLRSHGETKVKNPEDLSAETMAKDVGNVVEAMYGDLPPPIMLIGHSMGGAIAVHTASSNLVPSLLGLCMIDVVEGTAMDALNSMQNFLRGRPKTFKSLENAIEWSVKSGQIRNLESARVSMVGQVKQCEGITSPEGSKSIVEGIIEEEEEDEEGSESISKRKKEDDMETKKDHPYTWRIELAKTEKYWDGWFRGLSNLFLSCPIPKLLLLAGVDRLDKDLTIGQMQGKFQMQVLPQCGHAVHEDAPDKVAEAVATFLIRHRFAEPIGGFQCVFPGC
# Fam108B inh = mouse Fam108B serine hydrolase inhibitors, primary screen, counter-screen for RBBP9 inhibitor project, biochemical, fluorescence polarization. recombinant Fam108B, FP-Rh probe fluorescence polarization. inhibition, % at 9.51 µM. actives 0.33% (n = 300,000);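 active = inhibition above the screen mean inhibition plus 3 SD, computed separately per campaign, cut at about 18% in these data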;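 also: inhibitors lower polarization as less probe binds the enzyme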
# LYPLA2 conf = LYPLA2 inhibitors, retest, confirmation, counter-screen for PME1 inhibitor project, biochemical, fluorescence polarization, FP-Rh probe ABPP; inhibition, % at 5.9 µM; recombinant LYPLA2; shares compounds with LYPLA2 inh; AID 2232, 2010; actives 72% (n = 1,100);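 active = mean inhibition across replicates above the hit cutoff set in the primary screen, cut at about 26% in these data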;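 also: blocked labeling of the enzyme by serine hydrolase FP-Rh probe lowers polarization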
# LYPLA2 ABPP = LYPLA2 inhibitors in proteome, late-stage follow-up, gel-based competitive ABPP, fluorescence, assay provider | shares compounds with LYPLA2 inh | rhLYPLA2 in mouse brain proteome, gel ABPP FP-Rh | inhibition, % at 20 µM | actives 30% (n = 150);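 active = inhibition of LYPLA2 enzyme probe labeling above about 50%, limit read from the data; inactive = inhibition below that limit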;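 also: loss of FP-Rh probe labeling of the LYPLA2 gel band measured as band density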
# Hits are given with their value; – = inactive; · = not tested or not shown.
SMILES,LYPLA2 inh,procasp3 activ,LYPLA1 inh,proCasp7 act,PME-1 primary,Fam108B inh,LYPLA2 conf,others
CC(=O)Nc1cccc(-n2nnc(SCC(=O)N(C)c3ccccc3)n2)c1,33.7,–,–,–,–,–,39.7,
Cc1ncc([N+](=O)[O-])n1CC(=O)Nc1ccc(F)c(Cl)c1,34,–,–,–,–,–,61,LYPLA2 ABPP=–
CCn1cc(C(=O)N2CCCC(N3CCN(c4cccc(C(F)(F)F)c4)CC3)C2)cn1 (stereo not given),32,–,–,–,–,–,–,
O=C(COc1ccccc1Cl)N1CCN(c2ccccn2)CC1,–,–,–,–,–,–,·,
COc1cc(/C=N/NC(=O)/C(=C\c2ccc([N+](=O)[O-])cc2)NC(=O)c2ccccc2)cc(OC)c1O,39,–,–,–,–,–,42,
CCc1ccccc1NC(=O)c1ccc(OCc2c(C)noc2C)cc1,·,–,·,–,·,·,·,
Cc1c(S(=O)(=O)c2ccccn2)c(N)n(Cc2ccccc2)c1C,–,–,–,–,–,–,·,
CCOC(=O)c1c(NC(=O)CN2C(=O)NC(C)(c3ccc(Cl)cc3)C2=O)sc(C(=O)NC)c1C (stereo not given),41,–,–,–,–,–,34,
Cc1nc([N+](=O)[O-])cn1CC(=O)Nc1ccc([N+](=O)[O-])cc1,33,–,–,–,–,–,41,
O=C1CCCC(=O)N1c1ccc(N2CCN(c3ccc([N+](=O)[O-])cc3)CC2)c([N+](=O)[O-])c1,43,–,–,–,–,–,43,
O=C(CCNC(=O)c1ccco1)NCc1ccc(C(=O)O)cc1,·,–,·,–,·,·,·,
Cc1nc(C(=O)Nc2ccc(Cl)cc2)sc1C1(C)CC(c2cccc([N+](=O)[O-])c2)=NO1 (stereo not given),–,–,–,–,–,–,·,
CCCCN(C(=O)CCCc1nc2ccccc2c(=O)[nH]1)c1c(N)n(CC(C)C)c(=O)[nH]c1=O,–,–,–,–,–,·,·,
O=C(CN1CCN(C(=O)c2cccc(S(=O)(=O)N3CCCC3)c2)CC1)Nc1ccccc1Cl,–,–,–,–,–,·,·,
Cc1ncc([N+](=O)[O-])n1CC(=O)Nc1cccc(C(F)(F)F)c1,51,–,–,–,–,–,41,
O=C(c1ccc([N+](=O)[O-])cc1)N1CCOC12CCN(c1ncc(C(F)(F)F)cc1Cl)CC2,38,–,–,–,–,–,57,LYPLA2 ABPP=–
COc1ccc(O)c(/C=N/NC(=O)c2ccc(CSc3nc(C)cc(C)n3)cc2)c1,–,–,–,–,–,–,·,
CC(C)(C)OC(=O)NC(CCCCNC=O)C(=O)O (stereo not given),80.7,–,–,–,–,–,–,
COc1ccc(CCC(=O)Nc2cccc(Cl)c2)cc1,–,–,–,–,–,–,·,
O=[N+]([O-])c1cc(-n2cnnn2)ccc1N1CCC(Cc2ccccc2)CC1,28,–,–,–,–,–,34,
N#Cc1cc2c(nc1SCc1nc3ccccc3[nH]1)CCC2,–,–,–,–,–,–,·,
CC(=O)c1ccc(N2CCN(C(=O)c3ccc(Cn4c(=S)[nH]c5ccc(N6CCOCC6)cc5c4=O)cc3)CC2)cc1,44.0,–,–,–,–,–,34.4,
CCN(CC)S(=O)(=O)c1cccc(-c2nnc(SCC(=O)c3cc(C)n(C)c3C)o2)c1,–,–,–,–,–,–,·,
O=C(O)c1cccc2c1C(=O)c1ccc(-c3ccc(F)cc3OCc3ccccc3)cc1S2(=O)=O,35,–,–,–,–,·,29,
CCn1c(=O)cc(OCC(=O)N2CCN(c3cccc(C(F)(F)F)c3)CC2)c2ccccc21,51,–,–,–,–,–,47,
SMILES,LYPLA2 inh,procasp3 activ,LYPLA1 inh,proCasp7 act,PME-1 primary,Fam108B inh,LYPLA2 conf,others
CC12CCC(=O)N1C(C(=O)NNC(=O)c1ccc(Cl)cc1)CS2 (stereo not given),–,–,–,–,–,·,·,
Cc1cnc(C(=O)N2CCCC(N3CCN(c4cccc(C(F)(F)F)c4)CC3)C2)cn1 (stereo not given),26,–,–,–,–,–,–,
CC(C)CCNC(=O)C1CCN(S(=O)(=O)c2ccc3c(c2)CC(C)N3C(=O)C2CCC2)CC1 (stereo not given),–,–,–,–,–,–,·,
O=[N+]([O-])c1cc(Cl)ccc1Oc1ccc(-c2nnco2)cc1,27.0,–,–,–,–,–,28.1,
Cc1ccc(C)c(N2CCN(C(=O)c3cc4sccc4n3C)CC2)c1,–,–,–,–,–,–,·,
CC(=O)NC(Cc1ccc(F)cc1)C(=O)NC1CCN(c2ncccc2[N+](=O)[O-])CC1 (stereo not given),–,–,–,–,–,–,·,
Cc1cc(=O)oc2c(C)c(OCC(=O)N3CCN(c4cccc(Cl)c4)CC3)ccc12,30.3,–,–,–,–,–,33.7,
Nc1cccc(Oc2ccc([N+](=O)[O-])cc2)c1,31.9,–,–,–,–,–,35.0,
O=C1NC(=O)c2cc(Oc3ccc([N+](=O)[O-])cc3)ccc21,29.8,–,–,–,–,–,36.0,
Cc1ccc(C(=O)CNc2cc(C)ccc2C)cc1,–,–,–,–,–,–,·,
O=C(Cn1cc([N+](=O)[O-])cn1)Nc1ccc(Cn2cc(Br)cn2)cc1,56,–,–,–,–,–,57,LYPLA2 ABPP=–
CC(=O)c1ccc2c(c1)C1C=CCC1C(c1ccc(S(=O)(=O)N3CCOCC3)cc1)N2 (stereo not given),–,–,–,–,–,–,·,
NS(=O)(=O)c1ccc(CNC(=O)CNC(=O)c2ccc(F)cc2)cc1,–,–,–,–,–,–,·,
CC1=C(C(=O)N2CCCC(N3CCN(c4cccc(C(F)(F)F)c4)CC3)C2)OCCO1 (stereo not given),–,–,–,–,–,–,·,
CN(Cc1nc(-c2cccnc2)no1)S(=O)(=O)c1ccc(Br)cc1,41,–,–,–,–,–,31,

# Bioassay records as filed in PubChem.
